Active and inactive are the calls of the source.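 How the source made its calls, unless noted: active means visually confirmed hit in the image check and inhibition above 20%; inconclusive means visually confirmed hit but inhibition not above 20%; inactive means no visual hit in the image check.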

The inhibition is the relative decrease from the control value, in per cent.

Test [1] is described as follows: inhibitors of TNFa-induced NFkB p65 translocation, primary screen, imaging, HUVEC, MLSMR starter and 10KST1 sets (AID 438;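 active means inhibition above 20% together with a positive visual image hit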;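 further: compound added about 3h40 before a 20 min TNFalpha stimulation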;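 on inhibition: signal is the nuclear over cytoplasmic p65 intensity ratio per well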). The following applies: HUVEC TNFa-induced p65 nuclear translocation; cell count: measured here: nuclei count (cytotoxicity indicator), at 2.08 µM; inhibition: at 2 µM, stronger effect = higher value, 0% TNFa-plus-vehicle, 100% no-TNFa wells.
Test [2] in a line: inhibitors of E-selectin induction by TNFa, primary screen, imaging, HUVEC, immunofluorescence, MLSMR starter and 10KST1 sets (AID 487).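 On inhibition: signal is fraction of cell area covered by stained E-selectin grains.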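 On nuclei count: 100% = median nuclei count of all wells on the same plate.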 The following applies: HUVEC TNFalpha-induced E-selectin immunofluorescence imaging, at 2 µM; inhibition: stronger effect = higher value; nuclei count: measured here: cell number, toxicity.
A short description of test [3]: DUSP6 inhibitors restoring Erk phosphorylation by chemical complementation, primary imaging in DUSP6-transfected HeLa (AID 609;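 active means compounds giving at least 50% inhibition in the cell-based MKP-3 phosphatase rescue imaging test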;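 on inhibition: phospho-Erk level distribution per well compared with pooled transfected vehicle control wells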). The following applies: HeLa MKP-3 transfected, phospho-Erk imaging KS statistic, at 10 µM, cells stimulated with TPA for 15 min.
The target in test [4] is Dual specificity protein phosphatase 6 (Homo sapiens) (UniProt Q16828). Described as above. The following applies: HeLa MKP-3 transfected, phospho-Erk imaging KS statistic; at 10 µM; stronger effect = higher value; cells stimulated with TPA for 15 min.
Test [5] concerns the target Voltage-gated potassium channel subunit beta-2 (Rattus norvegicus) (UniProt P62483). Nature of the test: KvBeta enzyme negative modulators, primary screen, biochemical, NADPH fluorescence (AID 622;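 active means fluorescence slope higher than the sample average by over 3 SD, cut at about -0.22 in these data, passing the limit was not always enough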;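 further: slope of raw intensity against log time taken from 70 to 1610 s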). The following applies: recombinant KvBeta, 4-cyanobenzaldehyde reduction, at 10 µM, stronger effect = higher value.
The target is the same in test [6]. The test is described as follows: KvBeta positive modulators, primary screen, biochemical, NADPH fluorescence (AID 623;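 active means NADPH fluorescence slope more negative than the mean of all samples by about 3 SD, 99.7% confidence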;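 further: fluorescence intensity change per second fitted from 20 to 320 s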). Conditions: Recombinant KvBeta, NADPH fluorescence decrease slope, 10 min; at 10 µM; stronger effect = lower value.
In test [7] the target is Alpha-2C adrenergic receptor (Homo sapiens) (UniProt P18825). Nature of the test: modulators of alpha2C/GIRK thallium flux, primary screen, cell-based, HEK293 alpha2C/GIRK1/2 (AID 624;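 active means fluorescence slope after compound addition differing from the mean of all screened samples at 99.7% confidence, in either direction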;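 further: slope of fluorescence ratio to pre-addition baseline per second over 15 to 24 s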). Conditions: thallium flux BTC fluorescence, at 10 µM, actives lie on both sides.
A short description of test [8]: inhibitors of larval lipid processing in zebrafish, primary screen, whole organism, PED6 fluorescence, gall bladder and intestine (AID 686;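 active means a full or partial loss of lipid-probe fluorescence in the fish gall bladder, intestine or both, judged by eye; inactive means no fluorescence loss, or compound toxic to the fish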;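 further: larvae 5 to 7 days old with five fish per well; signal comes from phospholipase A2 cleavage of quenched PED6 carried via bile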). Conditions: Zebrafish larvae PED6 lipid processing, fluorescence scoring; screened at 20 µM (by protocol). In short, it runs like this: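 system = live zebrafish larvae aged 5-7 days, whole organism | probe or stimulus = ingested quenched lipid PED6 at 100 nM | doses = 20 µM single dose | timing = overnight exposure | detection = fluorescence microscopy with visual scoring of gall bladder and intestine | read-out = visual per-well fluorescence inhibition score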

A short description of test [9]: inhibitors of Chlamydomonas gravitaxis, primary screen, whole organism, Chlamydomonas reinhardtii, WT vs cilia-less mutant, absorbance, 96-well (AID 463189;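 active means inhibition at or above 50% relative to wild type and mutant plate controls; inactive means inhibition below 50%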;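 further: 0% = wild type cc124 cells in DMSO and 100% = ciliumless bld1 mutant cells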). The following applies: OD600 absorbance, 2 days, at 10 µM, stronger effect = higher value.
[10] abbreviates: measured here: cell density z-score.
[11] abbreviates: measured here: nuclear c-Myc green intensity z-score.
[12] abbreviates: measured here: nuclear pErk red intensity z-score, stronger effect = higher value.

Chain of Dual specificity protein phosphatase 6 (Homo sapiens) (Q16828 whole entry, looked up): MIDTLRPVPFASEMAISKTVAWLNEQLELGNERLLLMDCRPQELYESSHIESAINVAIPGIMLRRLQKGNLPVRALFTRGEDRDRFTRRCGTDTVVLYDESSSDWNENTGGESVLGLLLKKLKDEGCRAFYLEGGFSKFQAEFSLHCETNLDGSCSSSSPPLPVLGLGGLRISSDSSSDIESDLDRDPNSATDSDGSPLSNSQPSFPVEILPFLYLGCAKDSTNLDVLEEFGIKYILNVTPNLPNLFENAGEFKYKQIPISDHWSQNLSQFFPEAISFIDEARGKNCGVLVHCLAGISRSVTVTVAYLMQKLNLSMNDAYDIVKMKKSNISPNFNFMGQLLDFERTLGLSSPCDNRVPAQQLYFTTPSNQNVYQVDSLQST
Chain of Voltage-gated potassium channel subunit beta-2 (Rattus norvegicus) (P62483 whole entry, looked up): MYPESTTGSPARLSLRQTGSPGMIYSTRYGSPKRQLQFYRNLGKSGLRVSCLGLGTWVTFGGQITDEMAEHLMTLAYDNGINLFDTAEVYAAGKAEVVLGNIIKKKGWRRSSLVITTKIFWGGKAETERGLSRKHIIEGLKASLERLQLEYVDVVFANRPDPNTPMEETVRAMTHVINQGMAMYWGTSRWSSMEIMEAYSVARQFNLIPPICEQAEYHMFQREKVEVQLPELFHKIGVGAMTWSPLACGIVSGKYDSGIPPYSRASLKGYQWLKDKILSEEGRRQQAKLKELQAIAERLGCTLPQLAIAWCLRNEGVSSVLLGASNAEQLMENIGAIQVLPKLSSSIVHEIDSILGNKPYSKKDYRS
Chain of Alpha-2C adrenergic receptor (Homo sapiens) (P18825 whole entry, looked up): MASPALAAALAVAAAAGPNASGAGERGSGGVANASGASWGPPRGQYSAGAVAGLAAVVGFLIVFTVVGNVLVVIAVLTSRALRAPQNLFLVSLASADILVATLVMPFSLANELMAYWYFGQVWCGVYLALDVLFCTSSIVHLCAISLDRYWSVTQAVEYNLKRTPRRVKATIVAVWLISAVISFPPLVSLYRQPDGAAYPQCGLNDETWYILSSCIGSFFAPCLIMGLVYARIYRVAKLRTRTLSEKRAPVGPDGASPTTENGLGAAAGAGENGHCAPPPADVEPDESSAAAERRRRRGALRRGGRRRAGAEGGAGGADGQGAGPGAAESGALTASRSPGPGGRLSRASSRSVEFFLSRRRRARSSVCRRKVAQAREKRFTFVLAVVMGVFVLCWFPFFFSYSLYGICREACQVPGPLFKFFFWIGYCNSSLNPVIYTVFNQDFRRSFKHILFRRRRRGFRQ

Consider `COC(=O)CNc1nc(-c2cccnc2)nc2ccccc12`, for which the cell count in test [1] is 543. Also, the inhibition in test [1] was -5.9% (inactive); in test [2], -23.5% (inactive); in test [4], -11.9% (inactive); in [9], -0.905% (inactive). This compound also gave a nuclei count in [2] of 156%. In addition, the z-score in test [3] (setting [10]) was -0.375; in test [3] (setting [11]), 1.95; in test [3] (setting [12]), 0.774. For the same compound, the fluorescence slope in [5] is -0.327 (inactive). The NADPH fluorescence slope in test [6] is 8.2e-06 (inactive). In addition, the slope in test [7] is 0.0052 (inactive). Also, the compound was classed as inactive in [8].

As for `C=CCn1c(-c2ccccc2)n[nH]c1=S`, in [1], the cell count turned out to be 492. In addition, the inhibition in test [1] was -1.5% (inactive); in test [2] it was 71% (active); in [4], 4.25% (inactive); in test [9], 5.46% (inactive). The compound further registered a nuclei count in test [2] of 124%. In addition, the z-score in test [3] (setting [10]) was -1.14; in test [3] (setting [11]), 2.62; in test [3] (setting [12]) it was -0.366. Also, the fluorescence slope in [5] is -0.512 (inactive). In [6], the NADPH fluorescence slope was -0.000177 (inactive). The slope in [7] is 0.00512 (inactive). For the same compound, the outcome in test [8] was inactive.

In the case of `CCOc1cccc(-c2nnc3sc(COc4ccccc4)nn23)c1`, in [1], the cell count was found to be 537. Further, the inhibition was -7.5% (inactive) in test [1], 40.9% (inactive) in [2], -4.27% (inactive) in test [4] and 17.6% (inactive) in [9]. Further, the nuclei count in test [2] was found to be 91.9%. Moreover, the z-score in test [3] (setting [10]) was 1.73; in test [3] (setting [11]), -0.94; in [3] (setting [12]), -0.568. In [5], the fluorescence slope was -0.433 (inactive). For the same compound, in [6], the NADPH fluorescence slope is -9.6e-05 (inactive). Moreover, in [7], the slope is 0.00533 (inactive). Also, in [8], the outcome was inactive.

On to `COC(=O)c1sc(NC(C)=O)c(C(=O)OC)c1C`, for which the cell count in test [1] stood at 633. The inhibition in test [1] was -13.3% (inactive); in test [2], 4.8% (inactive); in test [4] it was 6.04% (inactive); in test [9] it was -1.51% (inactive). The same compound gave a nuclei count in test [2] of 154%. The z-score is 1.36 in test [3] (setting [10]), -0.117 in [3] (setting [11]) and -1.37 in test [3] (setting [12]). In addition, the fluorescence slope in [5] was -0.516 (inactive). In test [6], the NADPH fluorescence slope was -9.3e-05 (inactive). Besides, in [7], the slope is 0.00594 (inactive). Further, the call in [8] was inactive.

As to `CCCCOC(=O)C(C)c1c(C)[nH]c(=S)[nH]c1=O` (centres undefined), in test [1], the cell count was 479. In addition, the inhibition was -1.2% (inactive) in test [1], -142% (inactive) in [2], -3.5% (inactive) in test [4] and 11.1% (inactive) in test [9]. The compound further showed a nuclei count in test [2] of 138%. Moreover, the z-score in test [3] (setting [10]) was 0.126; in test [3] (setting [11]), 0.523; in test [3] (setting [12]), -0.0829. Further, the fluorescence slope in test [5] was -0.505 (inactive). In addition, in [6], the NADPH fluorescence slope is -3.9e-05 (inactive). Moreover, the slope in test [7] is 0.00553 (inactive). Moreover, the call in test [8] was inactive.

As to `Cc1nc(NS(=O)(=O)c2ccccc2)sc1NC(=O)OCCN(C)C`, the cell count in [1] came out at 362. Further, the inhibition in [1] is -18.9% (inactive); in [2], -107% (inactive); in [4], 24.3% (inactive); in [9], 34.8% (inactive). In test [2], this compound had a nuclei count of 130%. Besides, the values for the z-score in test [3] (setting [10]), in test [3] (setting [11]) and in [3] (setting [12]) were 1.66, -0.339 and -0.337, respectively. In addition, the fluorescence slope in [5] was -0.331 (inactive). The NADPH fluorescence slope in test [6] is 2.1e-06 (inactive). Besides, in test [7], the slope is 0.00439 (inactive). In addition, the result in test [8] was inactive.

As for `CC(C)OC(=O)c1sc2nc3c(cc2c1N)C(=O)CCC3`, the cell count in [1] turned out to be 334. The inhibition in [1] is -8% (inactive); in [2], -109% (inactive); in test [4] it was 9.42% (inactive); in test [9], -4.23% (inactive). Further, the nuclei count in [2] worked out at 159%. In addition, the values for the z-score in test [3] (setting [10]), in test [3] (setting [11]) and in [3] (setting [12]) were 1.59, -1.25 and -0.674, respectively. Moreover, in test [5], the fluorescence slope was -0.403 (inactive). Besides, the NADPH fluorescence slope in test [6] was -9.2e-05 (inactive). The slope in [7] was 0.0073 (inactive). Also, the compound was called inactive in test [8].

As to `C/C(=N\O)C1(C)N(O)C(C)(C)C(c2ccco2)=[N+]1[O-]` (centres undefined), the cell count in [1] came out at 428. Further, the inhibition in [1] is -2.8% (inactive); in test [2], -112% (inactive); in test [4] it was 13.2% (inactive); in test [9] it was 14.5% (inactive). This compound yielded a nuclei count in test [2] of 131%. Moreover, the figures for the z-score in test [3] (setting [10]), in test [3] (setting [11]) and in test [3] (setting [12]) were 0.73, -1.17 and -0.0605, respectively. Further, in [5], the fluorescence slope is -0.486 (inactive). In addition, the NADPH fluorescence slope in [6] was -3.2e-05 (inactive). For the same compound, the slope in test [7] is 0.00518 (inactive). Also, in test [8], the compound was called inactive.

In the case of `COC(=O)CC1=C(C(=O)OC)C(c2ccncc2)C(C#N)=C(N)O1` (centres undefined), the cell count in test [1] worked out at 492. The inhibition in [1] is -3.8% (inactive); in test [2], -58.7% (inactive); in test [4] it was 16.8% (inactive); in [9], 24.5% (inactive). Besides, the nuclei count in test [2] worked out at 157%. For the same compound, the z-score was 1.74 in test [3] (setting [10]), -0.108 in test [3] (setting [11]) and -0.84 in [3] (setting [12]). In addition, the fluorescence slope in [5] is -0.366 (inactive). Moreover, the NADPH fluorescence slope in test [6] was 1e-05 (inactive). Further, the slope in test [7] is 0.00477 (inactive). Moreover, the compound was called inactive in [8].

For the compound `Cn1cc(C(=O)NCN2CCCCC2)c2ccccc21`, the cell count in test [1] was 637. In addition, the inhibition in [1] is -1.9% (inactive); in test [2], 33.7% (inactive); in test [4], -5.89% (inactive); in [9] it was -12.4% (inactive). The compound further registered a nuclei count in [2] of 201%. In addition, the values for the z-score in test [3] (setting [10]), in test [3] (setting [11]) and in [3] (setting [12]) were 0.345, -0.8 and -0.0314, respectively. Also, the fluorescence slope in test [5] was -0.45 (inactive). Besides, the NADPH fluorescence slope in test [6] was -0.000261 (inactive). Also, in test [7], the slope is 0.00517 (inactive). For the same compound, the compound was classed as inactive in test [8].

For the compound `CCn1cc(C(=O)NCCc2ccccc2)c(=O)c2cc(F)c(N3CCN(C)CC3)cc21`, the cell count in test [1] was 483. For the same compound, the inhibition in [1] was -8.4% (inactive); in [2], -187% (inactive); in test [4] it was -8.95% (inactive); in test [9], 23.3% (inactive). Moreover, in [2], the nuclei count was determined as 186%. For the same compound, the z-score in test [3] (setting [10]) was -0.562; in test [3] (setting [11]), 1.62; in test [3] (setting [12]) it was 1.38. For the same compound, the fluorescence slope in [5] was -0.321 (inactive). Further, the NADPH fluorescence slope in [6] is -1.5e-05 (inactive). Besides, the slope in test [7] is 0.00526 (inactive). Moreover, in test [8], the compound was classed as inactive.

With `COc1ccc(C=NCCCN2CCOCC2)cc1`, the cell count in test [1] was found to be 638. Further, the inhibition in test [1] is -9.5% (inactive); in [2] it was -363% (inactive); in test [4], -0.159% (inactive); in test [9] it was -6.33% (inactive). Besides, the nuclei count in test [2] was determined as 165%. Also, the values for the z-score in [3] (setting [10]), in [3] (setting [11]) and in test [3] (setting [12]) were -1.79, -1.02 and 1.46, respectively. The fluorescence slope in test [5] is -0.486 (inactive). Besides, the NADPH fluorescence slope in test [6] was -8.5e-05 (inactive). Also, the slope in test [7] is 0.00493 (inactive). Besides, the compound was called inactive in [8].

Turning to `Cc1nccn1-c1cc(C(C)C)c(C#N)c2nc3ccccc3n12`, in test [1], the cell count is 468. The inhibition in [1] was -22.6% (inactive); in [2], -68.2% (inactive); in test [4] it was 8.31% (inactive); in test [9], 23% (inactive). The nuclei count in [2] stood at 140%. In addition, the z-score in [3] (setting [10]) is 1.43; in test [3] (setting [11]), -0.347; in [3] (setting [12]), -0.664. Further, the fluorescence slope in [5] was -0.524 (inactive). Besides, in test [6], the NADPH fluorescence slope was -2.8e-05 (inactive). The slope in test [7] is 0.0063 (inactive). Moreover, in test [8], the result was inactive.

The values are drawn from PubChem BioAssay.
